Experimental data collected from several papers.
Lines come from different studies, so protocols differ.
Target: Macrophage-stimulating protein receptor (MST1R, Homo sapiens, UniProt Q04912)

C=CC(=O)N1CCC(C(=O)NCC(=O)N2CCN(c3nc(-c4cnc(N)nc4C(F)F)nc(N4CCOCC4)n3)CC2)CC1 — remaining binding (binding; competition with immobilised ligand; 1 µM): 100%
O=C(Nc1cccnn1)N1CC(C/C=C/c2cncc(Oc3ccc(C(F)(F)F)cn3)n2)C1 — remaining binding (cell-free assay; competition with immobilised ligand; 1 µM): 100%
CN(C)c1nccc(-c2cnn3ncccc23)n1 — remaining binding (binding; 1 µM): 100%
C[C@@]1(Cc2ccc(C#N)cc2)C(=O)N(c2cc(Cl)cc(Cl)c2)c2ncc(C(=O)NC3(c4nc(C5CCC5)no4)CC3)n21 — remaining binding (cell-free assay; competition with immobilised ligand; 1 µM): 100%
Nc1ncc2c(n1)-c1c([nH]c3ccc(C#CC4CC4)cc13)CCCC2 — remaining binding (binding; competition with immobilised ligand; 1 µM): 100%
c1cncc(-c2cccc(Nc3nccc(NC4CCCCC4)n3)c2)c1 — remaining binding (binding; competition with immobilised ligand; 10 µM): 78%
C[C@@H]1CCN(c2nccc(-c3cnn4ncccc34)n2)C1 — remaining binding (binding; 1 µM): 100%
FC(F)(F)Oc1cccc(-c2cnc3ccc(-c4ccncc4)nn23)c1 — remaining binding (cell-free assay; competition with immobilised ligand; 5 µM): 79%
O=C(NCCCN1CCOCC1)c1ccc(Nc2nccc(-c3cc4ccccc4s3)n2)cc1 — remaining binding (binding; competition with immobilised ligand; 1 µM): 100%
c1ccc(N2CCN(Cc3nc4ccccc4[nH]3)CC2)nc1 — remaining binding (cell-free assay; competition with immobilised ligand; 1 µM): 100%
O=C(c1ccc(Nc2ncc(Cl)c(-c3ccc(Cl)s3)n2)cc1)N1CCC(N2CCCC2)CC1 — remaining binding (binding; competition with immobilised ligand; 1 µM): 43%
CN(C)c1nccc(-c2cnc3ncccn23)n1 — remaining binding (binding; 1 µM): 98%
Cc1cnc(Nc2ccc(C(=O)N3CCC(N4CCCC4)CC3)cc2)nc1-c1cc2ccccc2s1 — remaining binding (binding; competition with immobilised ligand; 1 µM): 83%
CNC(=O)Nc1ccc2c(c1)[C@@]1(CC2)OC(=O)N(CC(=O)N(Cc2ccc(F)cc2)[C@@H](C)C(F)(F)F)C1=O — remaining binding (cell-free assay; competition with immobilised ligand; 1 µM): 100%
COc1cnc(Nc2cccc(S(N)(=O)=O)c2)nc1N1CCN(c2ccccc2)CC1 — remaining binding (binding; competition with immobilised ligand; 1 µM): 99%
Cc1cnn2ncc(-c3ccnc(N(C)C)n3)c2c1 — remaining binding (binding; 1 µM): 71%
O=C(Nc1c[nH]nc1C(=O)NC1CCNCC1)c1cc(F)cc(F)c1 — remaining binding (binding; competition with immobilised ligand; 1 µM): 100%
COc1ccnn2ncc(-c3ccnc(N(C)C)n3)c12 — remaining binding (binding; 1 µM): 100%
CNC(=O)c1ccc(Nc2ncc(C(F)(F)F)c(NCc3nccnc3N(C)S(C)(=O)=O)n2)cc1 — remaining binding (cell-free assay; competition with immobilised ligand; 0.1 µM): 100%
N[C@@H]1CCN(c2nccc(-c3cnn4ncccc34)n2)C1 — remaining binding (binding; 1 µM): 100%
NS(=O)(=O)c1cc(NC(=O)Cc2ccccc2)ccc1Oc1cccc(Cl)c1 — remaining binding (cell-free assay; competition with immobilised ligand; 1 µM): 97%
